Results gathered from unrelated publications.
Lines come from different studies, so protocols differ.
MET: Hepatocyte growth factor receptor (MET, Homo sapiens, UniProt P08581)
MET Y1235D: Hepatocyte growth factor receptor (MET, Homo sapiens, UniProt P08581, Y1235D)
MET M1250T: Hepatocyte growth factor receptor (MET, Homo sapiens, UniProt P08581, M1250T)

Compound	target	effect on	technique	tested at	remaining binding
CCS(=O)(=O)c1cc2cc(C[C@@](O)(CC(C)(C)c3ccc(F)cc3C(N)=O)C(F)(F)F)[nH]c2cn1	MET	cell-free assay	competition with immobilised ligand	1 µM	100%
CN(C)c1nccc(-c2cnn3ncccc23)n1	MET Y1235D	binding	–	1 µM	90%
O=C(c1ccc(Nc2nccc(-c3cc4ccccc4s3)n2)cc1)N1CCC(N2CCCC2)CC1	MET Y1235D	binding	competition with immobilised ligand	1 µM	85%
CNC(=O)[C@@H]1CC[C@@H](n2c(-c3ccc4cnccc4c3)nc3ccc(C(=O)NCc4cccc(C(N)=O)c4)cc32)C1	MET M1250T	binding	competition with immobilised ligand	1 µM	100%
O=C(Nc1c[nH]nc1C(=O)NC1CCNCC1)c1cc(F)cc(F)c1	MET M1250T	binding	competition with immobilised ligand	1 µM	100%
COc1cc(-c2cn(C3CCc4c(F)cccc4N(CC(F)(F)F)C3=O)nn2)ccc1-n1cnc(C)c1 (stereo not drawn)	MET M1250T	cell-free assay	competition with immobilised ligand	1 µM	100%
COc1ccnn2ncc(-c3ccnc(N(C)C)n3)c12	MET	binding	–	1 µM	92%
CCN1CCN(Cc2ccc(C(=O)Nc3ccc(C)c(Oc4ccc5c(c4)CC(=O)N5)c3)cc2C(F)(F)F)CC1	MET	binding	competition with immobilised ligand	1 µM	100%
O=C(NCC1CCOCC1)c1n[nH]cc1NC(=O)c1c(F)cccc1F	MET Y1235D	binding	competition with immobilised ligand	1 µM	97%
C[C@@H]1CN(c2ccc3ncc(-c4ccc5[nH]nc(C6CC6)c5c4)n3n2)C[C@H](C)O1	MET	binding	competition with immobilised ligand	0.5 µM	80%
CCCCN(CCCC)C(=O)CN1C[C@H](c2cc(OC)c3c(c2)OCO3)[C@@H](C(=O)O)[C@@H]1CC(C)(C)CCC	MET Y1235D	cell-free assay	competition with immobilised ligand	1 µM	100%
O=C(NCCCN1CCOCC1)c1ccc(Nc2ncc(Cl)c(-c3ccc(Cl)s3)n2)cc1	MET M1250T	binding	competition with immobilised ligand	1 µM	13%
Cc1nc(N2CC[C@@H](O)C2)ncc1-c1cc(C(F)(F)F)cc2[nH]ncc12	MET	cell-free assay	competition with immobilised ligand	1 µM	100%
O=C(c1ccc(Nc2ncc(Cl)c(-c3ccc(Cl)s3)n2)cc1)N1CCC(N2CCCC2)CC1	MET M1250T	binding	competition with immobilised ligand	1 µM	6.5%
Nc1ncc2c(n1)-c1c([nH]c3ccc(C#CC4CC4)cc13)CCCC2	MET M1250T	binding	competition with immobilised ligand	1 µM	95%
CN(C)c1nccc(-c2cnc3ncccn23)n1	MET Y1235D	binding	–	1 µM	76%
O=C(NCCCN1CCOCC1)c1ccc(Nc2nccc(-c3cc4ccccc4s3)n2)cc1	MET	binding	competition with immobilised ligand	1 µM	100%

Compound	target	effect on	technique	tested at	remaining binding
COc1cnc(Nc2cccc(S(N)(=O)=O)c2)nc1N1CCN(c2ccccc2)C(=O)C1	MET	binding	competition with immobilised ligand	1 µM	100%
CN(C(=O)c1ccccc1)c1cc(N(C)c2ccc3c(c2)CCc2ccc(C(=O)NCCN4CCOCC4)cc2C3=O)ccc1F	MET Y1235D	cell-free assay	competition with immobilised ligand	1 µM	85%
C[C@H]1CCN(c2nccc(-c3cnn4ncccc34)n2)C1	MET Y1235D	binding	–	1 µM	100%
COc1cnc(Nc2cccc(S(N)(=O)=O)c2)nc1N1CCN(c2ccccc2)CC1	MET Y1235D	binding	competition with immobilised ligand	1 µM	100%
COc1ncc2cc3ccccc3nc2c1C#N	MET Y1235D	cell-free assay	competition with immobilised ligand	5 µM	80%
Cc1cnc(Nc2ccc(C(=O)N3CCC(N4CCCC4)CC3)cc2)nc1-c1cc2ccccc2s1	MET	binding	competition with immobilised ligand	1 µM	100%
Cc1cnn2ncc(-c3ccnc(N(C)C)n3)c2c1	MET	binding	–	1 µM	100%
C[C@H](NC(=O)c1cnc2n1[C@](C)(Cc1ccc(C#N)cc1)C(=O)N2c1cc(Cl)c(F)c(Cl)c1)C(=O)NC1(c2ccccn2)CC1	MET	cell-free assay	competition with immobilised ligand	1 µM	100%
c1cncc(-c2cccc(Nc3nccc(NC4CCCCC4)n3)c2)c1	MET Y1235D	binding	competition with immobilised ligand	10 µM	73%
O=C(c1ccc(Nc2ncc(Cl)c(-c3cc4ccccc4s3)n2)cc1)N1CCC(N2CCCC2)CC1	MET	binding	competition with immobilised ligand	1 µM	82%
COC(=O)Nc1nc2ccc(C(=O)c3ccccc3)cc2[nH]1	MET	cell-free assay	competition with immobilised ligand	10 µM	32%
C[C@H](c1ccc(F)cc1)N(Cc1cccc(C(=O)O)c1)C(=O)c1cnc2ccccc2c1	MET M1250T	cell-free assay	competition with immobilised ligand	1 µM	93%
CC1CCCN1c1nccc(-c2cnn3ncccc23)n1 (stereo not drawn)	MET	binding	–	1 µM	96%
O=C1CCc2cc(Nc3cc(OC4CCOCC4)c([N+](=O)[O-])cc3Cl)ccc2N1	MET Y1235D	cell-free assay	competition with immobilised ligand	1 µM	100%
N[C@H]1CCN(c2nccc(-c3cnn4ncccc34)n2)C1	MET	binding	–	1 µM	90%
CN1CCN(c2ccc(Nc3nccc(-c4cccc([N+](=O)[O-])c4)n3)cc2C(F)(F)F)CC1	MET Y1235D	binding	–	10 µM	27%
